Laboratory results from ChEMBL document CHEMBL1146916, “Studies towards the conception of new selective PPARbeta/delta ligands” (Bioorg Med Chem Lett, 2006).
Activity calls are given as the source filed them. No cut-off for these calls is given here.

What was measured:
[1] = target: T1, Peroxisome proliferator-activated receptor delta (Homo sapiens, UniProt Q03181); experiment: (§1) Activity at PPARbeta/delta by luciferase reporter gene transactivation assay in COS7 cells; type: functional, cell-based, COS-7
T1 sequence (Q03181 whole entry): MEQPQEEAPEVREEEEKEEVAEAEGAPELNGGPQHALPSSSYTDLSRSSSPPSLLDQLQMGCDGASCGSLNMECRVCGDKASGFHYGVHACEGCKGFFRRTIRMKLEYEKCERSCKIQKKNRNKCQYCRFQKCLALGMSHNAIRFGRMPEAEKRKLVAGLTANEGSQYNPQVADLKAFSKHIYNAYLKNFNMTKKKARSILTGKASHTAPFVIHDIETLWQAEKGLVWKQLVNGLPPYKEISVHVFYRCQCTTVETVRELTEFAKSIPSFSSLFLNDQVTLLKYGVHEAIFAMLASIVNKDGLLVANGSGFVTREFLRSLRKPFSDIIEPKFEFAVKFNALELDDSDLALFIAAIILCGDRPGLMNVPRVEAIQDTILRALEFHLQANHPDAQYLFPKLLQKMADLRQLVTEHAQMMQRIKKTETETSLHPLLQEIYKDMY

[2] = target: T2, Peroxisome proliferator-activated receptor alpha (Homo sapiens) (UniProt Q07869); experiment: (§2) Activity at PPARalpha by luciferase reporter gene transactivation assay in COS7 cells; type: functional, cell-based; details: COS-7
T2 sequence (whole entry): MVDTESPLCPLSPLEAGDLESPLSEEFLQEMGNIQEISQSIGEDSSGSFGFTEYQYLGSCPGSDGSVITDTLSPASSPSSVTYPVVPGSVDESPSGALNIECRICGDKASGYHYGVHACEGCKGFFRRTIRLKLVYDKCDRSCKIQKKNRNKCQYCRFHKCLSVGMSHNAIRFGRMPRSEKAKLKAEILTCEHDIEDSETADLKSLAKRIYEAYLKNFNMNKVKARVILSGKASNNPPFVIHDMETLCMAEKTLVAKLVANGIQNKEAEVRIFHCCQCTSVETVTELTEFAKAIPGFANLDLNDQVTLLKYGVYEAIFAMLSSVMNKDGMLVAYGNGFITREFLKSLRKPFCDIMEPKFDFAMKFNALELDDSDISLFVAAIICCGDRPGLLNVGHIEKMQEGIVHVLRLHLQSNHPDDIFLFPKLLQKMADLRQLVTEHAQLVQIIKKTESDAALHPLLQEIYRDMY

[3] = target: T3, Peroxisome proliferator-activated receptor alpha (Homo sapiens, UniProt Q07869); experiment: as §2; type: functional, cell-based, COS-7
T3 sequence (Q07869 whole entry): T2 sequence (whole entry)

[4] = target: T4, Peroxisome proliferator-activated receptor gamma (Homo sapiens, UniProt P37231); experiment: Activity at PPARgamma by luciferase reporter gene transactivation assay in COS7 cells; type: functional, cell-based, COS-7
T4 sequence (P37231 whole entry): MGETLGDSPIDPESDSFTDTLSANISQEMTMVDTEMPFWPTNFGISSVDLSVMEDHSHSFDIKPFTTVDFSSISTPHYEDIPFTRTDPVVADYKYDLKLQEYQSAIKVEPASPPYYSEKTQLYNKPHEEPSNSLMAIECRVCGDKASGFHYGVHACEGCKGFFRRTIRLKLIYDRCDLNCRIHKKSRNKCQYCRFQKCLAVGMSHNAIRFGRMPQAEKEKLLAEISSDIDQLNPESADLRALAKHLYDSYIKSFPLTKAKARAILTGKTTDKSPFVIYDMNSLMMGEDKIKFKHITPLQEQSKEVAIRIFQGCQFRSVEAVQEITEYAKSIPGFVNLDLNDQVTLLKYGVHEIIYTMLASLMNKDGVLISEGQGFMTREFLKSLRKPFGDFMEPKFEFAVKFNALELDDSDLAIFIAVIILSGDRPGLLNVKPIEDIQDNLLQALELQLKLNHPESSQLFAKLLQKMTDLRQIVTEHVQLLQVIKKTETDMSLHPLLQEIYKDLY

[5] = target: T2, Peroxisome proliferator-activated receptor alpha (Homo sapiens); experiment: Activity at PPARalpha by luciferase reporter gene transactivation assay in COS7 cells relative to WY-14643 at 10 uM; type: functional, cell-based; details: COS-7
Summary of the method: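 Cos-7 cells were transiently transfected, using PEI in OptiMEM for 3 h at 37 °C, with the pG5-TK-pGL3 luciferase reporter, pGAL4hPPARa (Gal4 DBD–human PPARα LBD) and pCMV-β-galactosidase. Cells were reseeded in 96-well plates and treated for 16 h in DMEM with 0.2% FCS at 10 µM–10 nM. Luciferase was normalized to β-galactosidase, and maximal activity was expressed versus the WY14.643 positive control. Experiments were run at least three times.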

[6] = target: T5, Peroxisome proliferator-activated receptor delta (Homo sapiens) (UniProt Q03181); experiment: as §1; type: functional, cell-based; details: COS-7
T5 sequence (whole entry): T1 sequence (Q03181 whole entry)

[7] = species: Homo sapiens; experiment: Selectivity for human PPARdelta over human PPARalpha
Summary of the method: (§3)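 The selectivity ratio is taken from EC50 values measured in Cos-7 cells transiently transfected with the pG5-TK-pGL3 luciferase reporter plus Gal4 DBD–human PPARβ/δ, PPARα or PPARγ LBD chimeras and β-galactosidase control. Cells were treated for 16 h in 0.2% FCS DMEM at 10 µM–10 nM. EC50s were fitted from β-gal-normalized luciferase and are means of three experiments.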

[8] = target: PPAR delta/gamma (Homo sapiens) (UniProt P37231+Q03181); experiment: Selectivity for human PPARdelta over human PPARgamma; type: protein assay; summary of the method: as §3

SMILES	EC50 [1] [nM]	Activity [2]	EC50 [3] [nM]	EC50 [4] [nM]	Activity [5] [%]	Activity [6]	Selectivity ratio [7]	Selectivity ratio [8]
CC(=O)c1ccc(OCCCOc2ccc(OCC(=O)O)cc2)cc1O	10000	inactive	–	–	–	–	–	–
CCCc1cc(C(F)(F)F)ccc1OCCCOc1ccc(OCC(=O)OC)cc1	98	–	1400	1190	49	–	–	–
COC(=O)COc1ccc(OCCCOc2cccc(O)c2)cc1	–	inactive	–	–	–	inactive	–	–
CC(=O)c1ccc(OCCCOc2ccc(OCC(=O)O)cc2)cc1	–	inactive	–	–	–	inactive	–	–
CCCc1c(OCCCOc2ccc(OCC(=O)OC)cc2)ccc(C(C)=O)c1O	457	–	1070	288	32	–	–	–
CCCc1c(OCCCOc2ccc(OCC(=O)O)cc2)ccc(C(C)=O)c1O	125	–	977	1820	–	–	8	15
CCCc1cc(C(F)(F)F)ncc1OCCCOc1ccc(OCC(=O)O)c(C)c1	15	–	1330	1580	136	–	> 100	–
Cc1cc(SCc2sc(-c3ccc(C(F)(F)F)cc3)nc2C)ccc1OCC(=O)O	–	–	–	–	452	–	–	–
CCCc1ccccc1OCCCOc1ccc(OCC(=O)OC)cc1	1050	inactive	–	–	–	–	–	–
CCCc1c(OCCCOc2ccc(OCC(=O)OC)cc2)cnc(C(C)=O)c1O	82	–	8390	757	64	–	–	–
CCCc1cc(C(F)(F)F)ccc1OCCCOc1ccc(OCC(=O)O)c(C)c1	7	–	103	153	40	–	–	–
CCCc1cc(C(F)(F)F)ccc1OCCCOc1ccc(OCC(=O)OC)c(C)c1	16	–	1010	1260	85	–	–	–
